Data set [1] deals with Liver. As to the kind of experiment: Drug metabolism in mouse liver microsomes assessed as metabolite M1 formation at 80 uM after 2 hrs by LC-MS analysis. The format is ADME, microsome. The method, boiled down: (§1)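 Metabolite identification used 80 µM test article incubated in triplicate with mouse liver microsomes (0.5 mg total protein) plus Phase I oxidation and Phase II glucuronidation cofactors, at 37°C with shaking at 150 rpm. Aliquots were taken at 0, 15, 30, 60 and 120 min and mixed with organic internal standard solution.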

A short description of data set [2]: Retention time of the compound at 80 uM by LC-MS analysis.
For data set [3], the system named is Liver. Briefly: Drug metabolism in mouse liver microsomes assessed as metabolite M4 formation at 80 uM after 2 hrs by LC-MS analysis. The format is ADME, microsome. The method, boiled down: as §1
For orientation: Microsomes from liver hold many membrane-bound enzymes, among them those of drug oxidation.

Data set [4] in a line: Inhibition of recombinant Respiratory syncytial virus-A2-L19F RNA-dependent RNA polymerase complex D489E mutant transfected with firefly luciferase gene at SMASh domain in human BEAS2B cells infected with Respiratory syncytial virus-A2-L19F assessed as reduction in viral replication measured after […] by bioluminescence assay. The data set is classed as cell-based. A digest of the protocol: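 BEAS-2B cells (1.5×10^4/well) received 3-fold serial compound dilutions prepared in three repeats (top concentration 10 µM) and were infected with firefly-luciferase/SMASh reporter RSV-A2-L19F D489E (MOI 0.1). Luminescence was converted to % inhibition against four-replicate positive and negative controls per plate. EC50 came from four-parameter variable-slope regression.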

Data set [5] deals with Liver. As to the kind of experiment: Drug metabolism in mouse liver microsomes assessed as metabolite M2 formation at 80 uM after 2 hrs by LC-MS analysis. The data set is classed as ADME, microsome. A digest of the protocol:
as §1

The nature of data set [6]: Selectivity index, ratio of CC50 for human BEAS2B cells to EC50 for inhibition of recombinant mkate-tagged-Respiratory syncytial virus-A2-L19F RNA-dependent RNA polymerase complex D489E mutant in human BEAS2B cells infected with Respiratory syncytial virus-A2-L19F. The data set is classed as toxicity, cell-based. Particulars: read-out: Ratio CC50/EC50. The method, boiled down:
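SI is CC50/EC50 in BEAS-2B cells. EC50 came from reporter RSV dose-response, 3-fold dilutions, top 10 µM. […] Both values from four-parameter variable-slope regression.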

Data set [7] is described as follows: Aqueous solubility of the compound in citrate buffer at pH 5 after 90 mins by laser nephelometric method. The data set is classed as physicochemical. A digest of the protocol: (§2)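 Stocks of 30 mg/mL in DMSO were serially diluted in DMSO, then into buffer to final 300 down to 1.5 µg/mL at 1% final DMSO. Diluent was PBS for pH 7.4 and citrate buffer for pH 3 and 5. Plates stood 90 min at ambient temperature. Forward-scatter laser nephelometry gave the concentration at which precipitation began.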

Data set [8] is described as follows: Aqueous solubility of the compound in citrate buffer at pH 3 after 90 mins by laser nephelometric method. The data set is classed as physicochemical. A digest of the protocol: as §2
Data set [9] can be described thus: Aqueous solubility of the compound in phosphate buffered saline at pH 7.4 after 90 mins by laser nephelometric method. The data set is classed as physicochemical. A digest of the protocol: as §2
Data set [10] has as its system Liver. As to the kind of experiment: Drug metabolism in mouse liver microsomes assessed as metabolite M3 formation at 80 uM after 2 hrs by LC-MS analysis. The data set is classed as ADME, microsome. A digest of the protocol:
as §1

The subject of data set [11] is Liver. Briefly: Half life in mouse liver S9 fraction at 1 uM by LC-MS analysis. The data set is classed as ADME, tissue-based. Particulars: s9, 1 µM. A digest of the protocol: (§3)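 Test article at 1 µM final was incubated in triplicate at 37°C with shaking (150 rpm) with mouse or human liver S9 or microsomes (0.5 mg total protein), with Phase I oxidation and Phase II glucuronidation cofactors. Cofactor-free and microsome-free controls were run, sampled only at 0 and 120 min. Other sampling was at 0, 15, 30, 60 and 120 min into organic internal standard solution.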

The subject of another data set is BEAS-2B. As to the kind of experiment: Cytotoxicity against human BEAS2B cells after 48 hrs by PrestoBlue staining based fluorescence assay. The data set is classed as cell-based. A digest of the protocol: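 Uninfected BEAS-2B cells were exposed to compound for 48 h at 37°C. PrestoBlue was added and incubated 90 min at 37°C, then fluorescence was read (ex 560 nm, em 590 nm). Cytotoxic was defined as metabolic activity <70% of vehicle control. Highest concentration assessed for cytotoxicity was 90 µM, and CC50 came from four-parameter variable slope regression.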

Data set [12] has as its system Liver. As to the kind of experiment: Half life in human liver microsomes at 1 uM by LC-MS analysis. The format is ADME, microsome. The method, boiled down: as §3
In data set [13] the test system is Liver. Briefly: Stability in mouse liver microsomes at 1 uM in absence of NADPH after 2 hrs by LC-MS analysis. The format is ADME, microsome. The method, boiled down: as §3
Data set [14] concerns Liver. As to the kind of experiment: Half life in mouse liver microsomes at 1 uM in presence of NADPH by LC-MS analysis. The data set is classed as ADME, microsome. The method, boiled down: as §3
For data set [15], the system named is Plasma. Briefly: Half life in human plasma at 1 uM by LC-MS analysis. The format is ADME, cell-free.
Data set [16] has as its system Liver. Briefly: Half life in human liver S9 fraction at 1 uM by LC-MS analysis. The format is ADME, tissue-based. Particulars: s9, 1 µM. A digest of the protocol: as §3
Data set [17] has as its system Plasma. As to the kind of experiment: Half life in mouse plasma at 1 uM by LC-MS analysis. The data set is classed as ADME, cell-free.
The test system of data set [18] is Liver. As to the kind of experiment: Drug level in mouse liver microsomes treated with at 1 uM GRP-74915 by LC-MS analysis. The data set is classed as ADME, microsome.
Data set [19] concerns Liver. As to the kind of experiment: Half life in mouse liver microsomes at 1 uM by LC-MS analysis. The data set is classed as ADME, microsome. The method, boiled down:
as §3

For data set [20], the system named is Liver. As to the kind of experiment: Half life in mouse liver microsomes at 1 uM in absence of NADPH by LC-MS analysis. The data set is classed as ADME, microsome. A digest of the protocol:
as §3

Data set [21] is described as follows: Antiviral activity against influenza A virus (A/WSN/1933(H1N1)) infected in MDCK cells assessed as reduction in viral replication measured after […] by bioluminescence assay. The format is functional, cell-based.
Data set [22] concerns Respiratory syncytial virus. Briefly: Inhibition of recombinant mkate-tagged-Respiratory syncytial virus-A2-L19F RNA-dependent RNA polymerase complex D489E mutant in human BEAS2B cells infected with Respiratory syncytial virus-A2-L19F assessed as reduction in RSV-N mRNA level measured after 20 hrs by RT-qPCR analysis. The data set is classed as cell-based. A digest of the protocol: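 Cells infected with mKate recRSV-A2-L19F (MOI 3 particles/cell) and exposed to compound at 0.1–10 µM, or DMSO, at 37°C for 20 h. RT-qPCR of RSV N mRNA, with melt-curve check. ΔΔCT calculated against GAPDH and normalised to DMSO controls. Three independent experiments, each in duplicate; mean ± SD.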

Data set [23] can be described thus: Inhibition of recombinant mkate-tagged-Respiratory syncytial virus-A2-L19F RNA-dependent RNA polymerase D489E mutant in human BEAS2B cells infected with Respiratory syncytial virus-A2-L19F assessed as reduction in progeny release measured after 48 hrs postinfection by fluorescence assay based progeny virus yield-based dose-response assay. The data set is classed as cell-based. Particulars: BEAS-2B. The method, boiled down: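 Cells in 12-well format infected with mKate-expressing recRSV-A2-L19F (MOI 0.05 particles/cell) in the presence of serial compound dilutions at 37°C. Cell-associated progeny harvested 48 h post-infection and released by one freeze/thaw cycle. Titres determined by TCID50 titration. Two repeats; EC50 derived by regression.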

Data set [24] deals with Vesicular stomatitis virus. Briefly: Antiviral activity against Vesicular stomatitis virus assessed as reduction in viral replication measured after […] by bioluminescence assay. The format is functional.
The test system of data set [25] is Liver. Briefly: Drug metabolism in mouse liver microsomes assessed as 5-(3-Methylfuran-2-carbonyl)-5,6,7,8-tetrahydro-4H-pyrazolo-[1,5-a][1,4]diazepine-2-carboxylic Acid formation at 1 uM by LC-MS analysis. The format is ADME, microsome.
Data set [26] deals with Respiratory syncytial virus. Briefly: Inhibition of Respiratory syncytial virus-A2-L19F RNA-dependent RNA polymerase complex D489E mutant in human BEAS2B cells infected with Respiratory syncytial virus-A2-L19F by firefly luciferase reporter-based RSV minigenome assay. The data set is classed as cell-based.
Setting [27] is: human respiratory syncytial virus, A2-L19F, BEAS-2B, 40 min.

Consider 5 compounds from ChEMBL document CHEMBL4007453, “Identification of Non-Nucleoside Inhibitors of the Respiratory Syncytial Virus Polymerase Complex” (J Med Chem, 2017).

The structures appear in SMILES notation. Converted amounts (≈) assume the structure as drawn. “And” between values parts separate entries of the source, which are not always exact repeats. Equal values may be shown once.

For the compound `Cc1ccoc1C(=O)N1CCCn2nc(C(=O)Cc3ccccc3)cc2C1`, the Drug metabolism entry in the data set with Liver [1], in the data set on Liver [3], with Liver [5] and in the data set on Liver [10] was “Metabolite_Detected” in each case. Further, the Retention time in data set [2] is 12.9 min. Also, the EC50 (commonly the concentration needed to bring the measured effect to its halfway point) in data set [4] (setting [27]) was 70 nM. The selectivity ratio in data set [6] came to 79. Further, the solubility (kinetic) (commonly the concentration staying in solution when a stock, usually in DMSO, is diluted into the medium) at 1.5 h in [7] was 18 µg/mL (≈ 49.5 µM); in [8], below 15 µg/mL; in data set [9] it was 18 µg/mL (≈ 49.5 µM). Also, the figures for the t1/2 with Liver [11], with Liver [12] and in the data set on Liver [14] were 20 min, 42 min and 20 min, respectively. Also, the CC50 – broadly, the concentration at which the toxic effect on the cells reaches its halfway point – with BEAS-2B turned out to be 5500 nM. For the same compound, the Stability entry with Liver [13] is recorded as “Stable”.
Regarding `Cc1ccoc1C(=O)N1CCCn2nc(C(=O)Nc3ccccc3F)cc2C1`, the t1/2 was above 1440 min in the data set on Plasma [15]; 420 min in the data set with Liver [16]; 11 min with Liver [11]; 318 min in the data set on Liver [12]; 144 min in the data set on Plasma [17]. Besides, the EC50 in [4] (setting [27]) turned out to be 50 nM. In data set [6], the selectivity ratio amounted to 22. Moreover, the solubility (kinetic) at 1.5 h stood at 51 µg/mL (≈ 133 µM) in data set [7], 75 µg/mL (≈ 196 µM) in data set [8] and 30 µg/mL (≈ 78.5 µM) in [9]. This compound also had a CC50 in the data set with BEAS-2B of 1100 nM.
Take `Cc1ccoc1C(=O)N1CCCn2nc(C(=O)O)cc2C1`: in the data set on Liver [18], the Drug metabolism entry is “Metabolite_Detected”.
Regarding `Cc1ccoc1C(=O)N1CCCn2nc(C(=O)Nc3ccc(F)cc3Cl)cc2C1`, the EC50 in [4] (setting [27]) is 60 nM. For the same compound, in data set [6], the selectivity ratio is 500. The t1/2 came out at 4 min with Liver [19] and 216 min in the data set with Liver [12]. The same compound had a CC50 with BEAS-2B of 30000 nM.
For the compound `Cc1ccoc1C(=O)N1CCCn2nc(C(=O)Nc3ccccc3)cc2C1`, the t1/2 was found to be 15 min with Liver [20], 15 min in the data set with Liver [11], 282 min with Liver [12] and 15 min with Liver [14]. Also, the half-maximal effective concentration (EC50) is above 20000 nM in data set [21]; 200 to 210 nM and 840 nM in [4]; 540 nM in [23]; above 20000 nM in data set [24]. The inhibition result in data set [22] and in [26] was “Dose-dependent effect” each time. Also, the selectivity ratio in data set [6] was found to be 40. In addition, the solubility (kinetic) at 1.5 h in [7] stood at 75 µg/mL (≈ 206 µM); in data set [8] it was 74 µg/mL (≈ 203 µM); in data set [9] it was 63 µg/mL (≈ 173 µM). For the same compound, in the data set with BEAS-2B, the CC50 stood at 8300 nM. The Drug metabolism result in the data set with Liver [25] is “Metabolite_Detected”.
